Experiments:
purified human MPO = purified human MPO (Homo sapiens, UniProt P05164); experiment: Inhibition kinetics of MPO-dependent TMB oxidation by thiol antioxidants; type: biochemical; details: for mode of inhibition of MPO-catalyzed oxidation of TMB: double reciprocal plots 1/V vs 1/[TMB]
Method in brief: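 Purified human MPO (1.5 nM) incubated with test thiol at 0.1–1 μM. Activity measured as initial rate of TMB oxidation, with TMB varied from 20 to 180 μM. Data plotted as double reciprocal 1/V vs 1/[TMB] (Lineweaver-Burk) for each inhibitor level. Slopes of these lines replotted against inhibitor concentration to derive Ki.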

[1] = Ex vivo scavenging of N-chloramines in CF sputum sol-phase; set-up: species or system human; details: 2 μM antioxidant, 25 μl CF sputum sol-phase, 30 min
MPO in CF sputum = type: biochemical, human; details: extrapolated from IC50 in about 2000-fold diluted sputum (Fig 4)
NF-κB = details: GSH 1 mM with CF sputum sol-phase 10 μl/ml, HBE1 cells
[2] = cited from earlier work
[3] = pH 7.4; cited from earlier work
MPO compound I and II = details: cited from earlier work; for rate constant k of reaction with compound I and II of MPO: both compound I and II
[4] = CF patients, 300/450 mg three times daily for 14 days; cited from earlier work
[5] = oral 0.6–1.0 g three times daily for 4 weeks; cited from earlier work
[6] = no reference given; cited from earlier work
[7] = inhalation in CF patients, secondary to acidic nature; no reference given; cited from earlier work
ground state ferric MPO = details: cited from earlier work

purified human MPO, sequence (P05164 279-745 limits assumed): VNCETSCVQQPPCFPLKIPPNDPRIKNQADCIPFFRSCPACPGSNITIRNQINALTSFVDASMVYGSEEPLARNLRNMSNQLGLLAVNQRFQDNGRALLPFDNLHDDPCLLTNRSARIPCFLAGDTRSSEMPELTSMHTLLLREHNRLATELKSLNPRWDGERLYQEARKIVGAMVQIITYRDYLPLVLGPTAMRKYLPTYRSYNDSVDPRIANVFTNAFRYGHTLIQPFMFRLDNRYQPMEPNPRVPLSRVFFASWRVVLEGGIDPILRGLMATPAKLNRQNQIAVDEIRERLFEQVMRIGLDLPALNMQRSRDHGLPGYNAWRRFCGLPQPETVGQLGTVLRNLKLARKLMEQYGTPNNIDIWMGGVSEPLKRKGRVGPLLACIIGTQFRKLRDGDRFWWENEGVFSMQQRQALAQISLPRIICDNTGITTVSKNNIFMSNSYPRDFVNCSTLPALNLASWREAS
purified human MPO, sequence (P05164 165-273 limits assumed): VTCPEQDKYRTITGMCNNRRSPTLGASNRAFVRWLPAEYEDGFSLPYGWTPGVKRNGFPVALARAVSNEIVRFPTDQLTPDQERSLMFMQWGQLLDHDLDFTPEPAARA

N[C@@H](CCC(=O)N[C@@H](CS)C(=O)NCC(=O)O)C(=O)O [GSH, glutathione]
Ki (purified human MPO): 0.08 µM
mode of inhibition of MPO-catalyzed oxidation of TMB (purified human MPO): competitive
lowering of N-chloramine levels [1]: 62 ± 11%
respiratory tract lining fluid concentration required to inhibit MPO in the CF airway (MPO in CF sputum): 1 to 50 mM
p65 nuclear translocation induced by CF sputum (sol-phase) (NF-κB): inhibit p65 nuclear translocation
rate constant k of reaction with taurine chloramine [2]: 115 ± 14 M⁻¹ s⁻¹
second-order rate constant for reaction with H2O2 [3]: 0.87 M⁻¹ s⁻¹
rate constant k of reaction with compound I and II of MPO (MPO compound I and II): 10^1–10^2 M^−1s^−1
lung function after aerosolized GSH [4]: improved lung function

CC(=O)N[C@@H](CS)C(=O)O [NAC, N-acetylcysteine]
mode of inhibition of MPO-catalyzed oxidation of TMB (purified human MPO): non-competitive
lowering of N-chloramine levels [1]: 80 ± 11%
respiratory tract lining fluid concentration required to inhibit MPO in the CF airway (MPO in CF sputum): 1 to 50 mM
lung function, as assessed by FEV1 [5]: no improvement in lung function
neutrophil GSH content [5]: increased neutrophil GSH content
neutrophil influx in CF airways [5]: decreased neutrophil influx in CF airways
sputum IL-8 levels [5]: decreased sputum IL-8 levels
sputum elastase activity [5]: decreased sputum elastase activity
rate constant k of reaction with taurine chloramine [2]: 46 ± 7 M⁻¹ s⁻¹
reactivity with taurine chloramine relative to GSH (times less reactive) [2]: approx. 2.5
second-order rate constant for reaction with H2O2 [3]: 0.16 M⁻¹ s⁻¹
rate constant k of reaction with compound I and II of MPO (MPO compound I and II): 10^1–10^2 M^−1s^−1
pKa [6]: 2.2
side effects on inhalation [7]: can induce bronchospasm

OO [H2O2]
rate constant k of reaction with ground state ferric MPO (ground state ferric MPO): 2.6e+07 M⁻¹ s⁻¹

Cc1cc(-c2cc(C)c(N)c(C)c2)cc(C)c1N [TMB, 3, 3′, 5, 5′-tetramethylbenzidine]
rate constant of reaction with MPO compound I (MPO compound I and II): 3.6e+06 M⁻¹ s⁻¹
rate constant of reaction with MPO compound II (MPO compound I and II): 940000 M⁻¹ s⁻¹

Reference: paper PMC3018684 (Free radical research, 2010)
